Laboratory results published in the EternaBench riboswitch data.

Tested on: MS2 coat protein
Experiment: apparent Kd, MS2 coat protein; higher = weaker binding; RNA-MaP array; FMN 200 µM where present
In short: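 Green signal from SNAP-549-labelled MS2 coat protein was normalised to red-channel RNA signal and to the median Fmax of control clusters. The protein was titrated from 0.7 or 1.5 nM, doubling to 3 µM, without and then with constant ligand, over designs transcribed by stalled E. coli RNA polymerase on Illumina sequencing-chip clusters, in 100 mM Tris-HCl pH 7.5, 80 mM KCl, 4 mM MgCl2, BSA, DTT, yeast tRNA and Tween-20. The apparent Kd is the median of filtered per-cluster binding-curve fits.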

[1] = designed as: OFF switch for flavin mononucleotide, no ligand
[2] = ligand present: flavin mononucleotide, designed as: OFF switch for flavin mononucleotide
[3] = designed as: ON switch for flavin mononucleotide, no ligand
[4] = ligand present: flavin mononucleotide, designed as: ON switch for flavin mononucleotide

GGAUGUCAAAGACAUCCAAAUCGAACAUGAGGAUCACCCAUGUAGGAUAUGCUACUCAAAGAGUAGCAGAAGGACAUGUGCUUU
apparent Kd [1]: 0.0415 µM | apparent Kd [2]: 0.223 µM

GGAUUACAUGAGGAUCACCCAUGUGAGGAUAUCGAUGUCCAGUAGGGCGUGCGGGACUCGAGAAGGCACUUGGA
apparent Kd [1]: 0.0475 µM | apparent Kd [2]: 0.177 µM

GGAUUACAUGAGGAUCACCCAUGUGAGGAUAUCGAUGUCCUCAAUCCCGUGCGGGACUCGAGAAGGCACUUGGA
apparent Kd [1]: 0.063 µM | apparent Kd [2]: 0.0488 µM

GGAUUUUACUAGUUUUCUAUACAUGAGGAUCACCCAUGUUUUUAGGAUAUCAGCGUGAAACACGCUGAGAAGGAAGAACAAUCC
apparent Kd [1]: 0.0154 µM | apparent Kd [2]: 0.0185 µM

GGCACUAUCACAGGAUAUGCUUUCCUUUGGGAAGCAGAAGGGUGUAACAUGAGGAUCACCCAUGUGGUGCCAGGGCGUGAGCCC
apparent Kd [3]: 0.114 µM | apparent Kd [4]: 0.0109 µM

GGCAGACAUGAGGAUCACCCAUGUCAGGAUAUGUGGCGAUCGUCGAUAGACGAUAGCCACAGAAGGGACAUGCC
apparent Kd [1]: 0.0239 µM | apparent Kd [2]: 0.0395 µM

GGCAGCGGACAAGGAUAUAAGACGCAGACCAAAUUAGAAGGUGUCAUCUGGCAAUGCGAAAGCAGACAUGAGGAUCACCCAUGU
apparent Kd [3]: 0.0688 µM | apparent Kd [4]: 0.0617 µM

GGCAUGUAAGGAUAUGUCCCUGAGUGCUUUGCGCUCAGGAAACAGAAGGUACAUGAGGAUCACCCAUGUGAUAA
apparent Kd [1]: 0.725 µM | apparent Kd [2]: 0.0759 µM

GGCCCGUAAGGAUAUAAUGCUCAGGUGAAAACCGAGCUCCGUUAGAAGGUACAUGAGGAUCACCCAUGUGAUCG
apparent Kd [1]: 0.107 µM | apparent Kd [2]: 0.124 µM

GGCCUGUGAGGAUAUUAGUAGUAGUCAGAAUAGACUAUUACUGAGAAGGUACAUGAGGAUCACCCAUGUUGGCC
apparent Kd [1]: 0.0194 µM | apparent Kd [2]: 0.0159 µM

GGCGGUCCUUAAUGCACCUGCACAUGAGGAUCACCCAUGUACAGAAGGGCCAGCACCGAAGUAUGGCAGGAUAUGUCGCACGAG
apparent Kd [1]: 0.00756 µM | apparent Kd [2]: 0.0101 µM

GGCUACGUUUCGUAGCAGCUAGGUGAGGAUAUUCAAUUUUUCACAUGAGGAUCACCCAUGUAUGUGAAGAAGGCGCCUAGAAAG
apparent Kd [3]: 0.0126 µM | apparent Kd [4]: 0.00485 µM

GGCUGCGUUGUGAAGGAUAUCCGCGUCUGGACAUGAGGAUCACCCAUGUAUGCUUGGAUCGUGCCGGAGAAGGUCACGAAUGAUU
apparent Kd [3]: 0.0345 µM | apparent Kd [4]: 0.0159 µM

GGCUUAAACACAGGAUAUAGUCUUAGGGCGAGACUAGAAGGGUGAAGUUCUCAUACAUGAGGAUCACCCAUGUCACGGAGGCUA
apparent Kd [3]: 0.0451 µM | apparent Kd [4]: 0.169 µM

GGGAACAUCGGAGGAUAUCAUGUAAAUACAUGAGGAUCACCCAUGUCGAUGGAGACAUCGGAGAUUGAGAAGGCCGAUGUACCG
apparent Kd [3]: 0.173 µM | apparent Kd [4]: 0.00966 µM

GGGAGUGAAGGAUAUACAUGAGGAUCACCCAUGUGGGAGGAGAGAGGUGAGGAGGCUGGUAGAAGGUCAGGAUG
apparent Kd [1]: 0.0602 µM | apparent Kd [2]: 0.0513 µM

GGGCCCGGAGGAUAUACAAUGGGCCCGGGAAACCGGGUUUUACAUGAGGAUCACCCAUGUAGAAGGCCGGGUUU
apparent Kd [1]: 0.0145 µM | apparent Kd [2]: 0.0154 µM

GGGCCCGGAGGAUAUACAUGAGGAUCACCCAUGUAGGGCCCGGGUAUUCCCGGGUUUUGUAGAAGGCCGGGCCC
apparent Kd [2]: 0.0301 µM

GGGCCCGGAGGAUAUACAUGAGGAUCACCCAUGUAGGGCCCGGGUAUUUUUGGGCCCUGUAGAAGGUUGGGCCC
apparent Kd [1]: 0.0115 µM | apparent Kd [2]: 0.0122 µM

GGGCCGUAGUAGAAGGGAUAUACGUUAGGUAUAUCAGGAUAUACAUGAGGAUCACCCAUGUUCUAACAGUGAUAGUCCUCCCUU
apparent Kd [1]: 0.0155 µM | apparent Kd [2]: 0.0331 µM

GGGCUCGGAGGAUAUACAUGAGGAUCACCCAUGUACUCGGGCUCUAUUGGGCUCGGGUGUAGAAGGUCGGGCUC
apparent Kd [1]: 0.0149 µM | apparent Kd [2]: 0.0146 µM

GGGUACAUCGAAGGAUAUCAUGUAAAUACAUGAGGAUCACCCAUGUCGAUGGAGACAUCGGAGAUUGAGAAGGCCGAUGUACCG
apparent Kd [3]: 0.338 µM | apparent Kd [4]: 0.0281 µM

GGGUACAUCGCAGGAUAUCAUGUAAAUACAUGAGGAUCACCCAUGUCGAUGGAGACAUCGGAGAUUGAGAAGGCCGAUGUACCG
apparent Kd [3]: 0.622 µM | apparent Kd [4]: 0.322 µM

GGGUACAUCGGAGGAUAUCAUAUAAAUACAUGAGGAUCACCCAUGUCGAUGGAGACAUCGGAGAUUGAGAAGGCCGAUGUACCG
apparent Kd [3]: 0.00843 µM | apparent Kd [4]: 0.00554 µM

GGGUACAUCGGAGGAUAUCAUGUAAAUACAUGAGGAUCACCCAUGUCGAUCGAGACAUCGGAGAUUGAGAAGGCCGAUGUACCG
apparent Kd [3]: 0.163 µM | apparent Kd [4]: 0.286 µM

GGGUACAUCGGAGGAUAUCAUGUAAAUACAUGAGGAUCACCCAUGUCGAUGGAGACAUCGGAGAUUAAGAAGGCCGAUGUACCG
apparent Kd [3]: 0.801 µM | apparent Kd [4]: 0.842 µM

GGGUACAUCGGAGGAUAUCAUGUAAAUACAUGAGGAUCACCCAUGUCGAUGGAGACAUCGGAGAUUGAGAAGGCCGAUCUACCG
apparent Kd [3]: 0.213 µM | apparent Kd [4]: 0.00994 µM

GGGUACAUCGGAGGAUAUCAUGUAAAUACAUGAGGAUCACCCAUGUCGAUGGAGAGAUCGGAGAUUGAGAAGGCCGAUGUACCG
apparent Kd [3]: 0.0974 µM | apparent Kd [4]: 0.041 µM

GGGUACAUGGGAGGAUAUCCUCAAGAGACAUGAGGAUCACCCAUGUAUUAUAAGCCGAAAGGCAUGGAGAAGGCCCAUGUACCG
apparent Kd [3]: 0.062 µM | apparent Kd [4]: 0.0191 µM

GGGUACAUUGGAGGAUAUCAUGUAAAUACAUGAGGAUCACCCAUGUCGAUGGAGACAUCGGAGAUUGAGAAGGCCGAUGUACCG
apparent Kd [3]: 0.183 µM | apparent Kd [4]: 0.00908 µM

GGGUAGUGAGGAUAUCGUUGUUAGGAGGAGUAGGUAGGAGGCGAGAAGGCACAUGAGGAUCACCCAUGUAUGGA
apparent Kd [1]: 0.0362 µM | apparent Kd [2]: 0.0333 µM

GGGUCCGCUCGAGGAUAUAGCUGCAUGUAGUGUCCUGAGGCACAUGAGGAUCACCCAUGUGUAGGCUAGAAGGCGACGGACACU
apparent Kd [1]: 0.05 µM | apparent Kd [2]: 0.114 µM

GGGUGGCGUAGAGGAUAUGUGGUACAUGAGGAUCACCCAUGUGCAUAUGAUGUUCGUGUGUCAUCAUAGAAGGCUACGUCGCUA
apparent Kd [3]: 0.132 µM | apparent Kd [4]: 0.0629 µM

GGGUUGUGAGGAUAUUAGUUGUACGUCAAUAGACGUAUAGGUGAGAAGGCACAUGAGGAUCACCCAUGUUCCUG
apparent Kd [1]: 0.0238 µM | apparent Kd [2]: 0.0569 µM

GGGUUUGGAGGAUAUACAUGAGGAUCACCCAUGUAGGGUUUGGGUAUUCCCGGGCCCUGUAGAAGGCCGGGCCC
apparent Kd [1]: 0.0166 µM | apparent Kd [2]: 0.0204 µM

GGUAAACAUGAGGAUCACCCAUGUAAUAAUAUGGGAGGAUAUGGGAAUUAAUUAAUUAAACCAGAAGGCCUAAUUG
apparent Kd [3]: 0.216 µM | apparent Kd [4]: 0.0256 µM

GGUAAGAUGCAGAAGGUGUUAGCUAGAGCUACGACAUGAGGAUCACCCAUGUACUAGAAACAGUACAAGGAUAUGCAUCUUACC
apparent Kd [3]: 0.0184 µM | apparent Kd [4]: 0.00638 µM

GGUACCAUCACAGGAUAUGCAAUCCUUUGGGUUGCAGAAGGGUGUAACAUGAGGAUCACCCAUGUGGUGCCAGGGCGUGAGCCC
apparent Kd [3]: 0.423 µM | apparent Kd [4]: 0.0445 µM

GGUACUCAAAGAGUACAAGGACGAACAUGAGGAUCACCCAUGUAGGAUAUGCUACUCAAAGAGUAGCAGAAGGACAUGUGCAGC
apparent Kd [1]: 0.0256 µM | apparent Kd [2]: 0.073 µM

GGUAGGUUCACAGGAUAUGCUAUCCUUUGGGUAGCAGAAGGGUGAUAACAUGAGGAUCACCCAUGUCCUACCGGGCGUGAGCCC
apparent Kd [3]: 1.12 µM | apparent Kd [4]: 0.113 µM

GGUAUCUCCCGUGAGGAUAUGCGGCGUAGAACAUGAGGAUCACCCAUGUCCUUCGAAUGGGUUACGCAGAAGGCACGACGGUACC
apparent Kd [3]: 0.0333 µM | apparent Kd [4]: 0.0185 µM

GGUCCAGCAUGAGGAUAUGGCACCUUAUUGGUGCCAGAAGGCAUGUCUAUAGACAUGAGGAUCACCCAUGUAAUAAAUUGGACC
apparent Kd [4]: 0.0432 µM

GGUCCUUCUGUUAGGAUAUGCUUUGGGCUUCCGCAGUAGAAGGAACAUGAGGAUCACCCAUGUCCGAUGCCGUC
apparent Kd [1]: 0.086 µM | apparent Kd [2]: 0.0881 µM

GGUCGUCAAGUCAGGAUAUCGUAUAGUAGAUGUAACGAGAAGGGACAUGAGGAUCACCCAUGUCGUCUCAUCAG
apparent Kd [1]: 0.0189 µM | apparent Kd [2]: 0.0258 µM

GGUCGUCACAUUAACAUGAGGAUCACCCAUGUGAAAACACAUGAGGAUAUGCAUCCUAAUUGGAUGCAGAAGGCAUGGACGACC
apparent Kd [3]: 0.0247 µM | apparent Kd [4]: 0.00628 µM

GGUGCCAUGUAGAAGGCAGAUCUGAUUCACAUCUGAGGAUAUACAUGAGGAUCACCCAUGUAAAGGCACCGCACGAGAGUGCAA
apparent Kd [1]: 0.0163 µM | apparent Kd [2]: 0.015 µM

GGUGCCAUGUAGAAGGCAGAUCUGAUUCAGAUCUGAGGAUAUACAUGAGGAUCACCCAUGUAAAGGCUCCGCACGAGAGUGCAA
apparent Kd [1]: 0.0149 µM | apparent Kd [2]: 0.0417 µM

GGUGCGAGUGUGAGGAUAUGCUGGUCGUAAGAUCAGCAGAAGGCACAUGAGGAUCACCCAUGUGAAAACGUACC
apparent Kd [1]: 0.0223 µM | apparent Kd [2]: 0.145 µM

GGUGCGAUGUAGAAGGCAGAUCUGAUUCAGAUCUGAGGAUAUACAUGAGGAUCACCCAUGUUAAGGCACCGCACGAGAGUGCAA
apparent Kd [1]: 0.0074 µM | apparent Kd [2]: 0.0137 µM

GGUGCGUCUGUGAGGAUAUGCUGGUCCUUGGCUCGGCAGAAGGCACAUGAGGAUCACCCAUGUGGUGUCGUGCC
apparent Kd [1]: 0.0185 µM | apparent Kd [2]: 0.0346 µM

GGUGCUCAAAGAGUACCAAUACGAACAUGAGGAUCACCCAUGUAGGAUAUGCUACUCAAAGAGUAGCAGAAGGACAUGUGCCUA
apparent Kd [1]: 0.0164 µM | apparent Kd [2]: 0.116 µM

GGUGGACAUGAGGAUCACCCAUGUGAGGAUAUCGGCCGGUUCGUGGUGGCUGGCGUCUCGAGAAGGCACAUAGU
apparent Kd [1]: 0.153 µM | apparent Kd [2]: 0.129 µM

GGUGGACAUGAGGAUCACCCAUGUGAGGAUAUCGGCUGGUGCGUGGUGGCUGGCAUCUCGAGAAGGCACAUAGU
apparent Kd [1]: 0.0944 µM | apparent Kd [2]: 0.171 µM

GGUGGUCUUGUGAGGAUAUGGUUGGAUGCAUAUGAUCAGAAGGCACAUGAGGAUCACCCAUGUGGAAUACCACU
apparent Kd [1]: 0.0373 µM | apparent Kd [2]: 0.234 µM

GGUUGACAAAGUCAACCAUAACGAACAUGAGGAUCACCCAUGUAGGAUAUGCUACUCAAAGAGUAGCAGAAGGACAUGUGCCUU
apparent Kd [1]: 0.0357 µM | apparent Kd [2]: 0.293 µM

GGUUGACAAAGUCAACCAUAACGAACAUGAGGAUCACCCAUGUAGGAUAUGCUACUCAAAGAGUAGCAGAAGGACAUGUGUCUU
apparent Kd [1]: 0.0326 µM | apparent Kd [2]: 0.161 µM
